Experimental data as given in ChEMBL document CHEMBL1154100, “Tetrahydroisoquinolines as dopaminergic ligands: 1-Butyl-7-chloro-6-hydroxy-tetrahydroisoquinoline, a new compound with antidepressant-like activity in mice” (Bioorg Med Chem, 2009).
Blank lines part the entries; values can stand above or below the molecule they belong to. The source made the active and inactive calls. The calls are words filed in the database; no cut-off is given here.

Legend:
[1] = species: Rattus norvegicus; test: Selectivity for Wistar rat dopamine D2 receptor over Wistar rat dopamine D1 receptor
[2] = target: Sodium-dependent dopamine transporter (Rattus norvegicus) (UniProt P23977); test: Inhibition of DAT in Wistar rat striatal synaptosomes at 100 uM by [3H]dopamine uptake assay; assay type: subcellular; details: Brain
Procedure, shortened: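 Synaptosomes were prepared from female Wistar rat striatum at 0–4 °C. Tissue was homogenized in 0.32 M sucrose, spun twice at 1000g for 10 min, and the pooled supernatants were spun at 16,000g for 30 min. The pellet was taken up in Krebs medium (pH 7.6, with glucose). Samples were preincubated for 10 min at 37 °C with pargyline, then given 0.5 nM final [³H]dopamine for 10 min. Uptake was stopped by ice-cold dilution and rapid fiberglass filtration.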

[3] = target: D(1A) dopamine receptor (Rattus norvegicus, UniProt P18901); test: Displacement of [3H]SCH23390 from dopamine D1 receptor in Wistar rat striatal membrane by liquid scintillation counting; assay type: cell membranes, Striatum
Procedure, shortened: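 Female Wistar rat striatum homogenized in 50 mM Tris-HCl pH 7.4, then washed twice at 49,000g. Membranes were resuspended in Tris-ions buffer (NaCl, CaCl2, KCl, MgCl2, 0.1% ascorbate). [3H]-SCH23390 displacement was read by filtration and scintillation counting. Ki was derived using KD 0.36 nM; 3–6 independent runs in duplicate, mean SEM.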

[4] = target: D(2) dopamine receptor (Rattus norvegicus, UniProt P61169); test: Displacement of [3H]raclopride from dopamine D2 receptor in Wistar rat striatal membrane by liquid scintillation counting; assay type: cell membranes, Striatum
Procedure, shortened: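 Striata from female Wistar rats (200–220 g) were homogenized in 50 mM Tris-HCl (pH 7.4) and centrifuged twice at 49,000g for 15 min at 4 °C. Membranes were resuspended in Tris buffer containing 120 mM NaCl, 2 mM CaCl₂, 5 mM KCl, 1 mM MgCl₂ and 0.1% ascorbic acid (pH 7.4). Samples were filtered, washed with cold buffer and counted by scintillation. Ki was derived using a [³H]raclopride KD of 1,25 nM, from 3–6 determinations run in duplicate.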

[5] = system: Mus musculus; test: Antidepressant-like activity in NMRI mouse assessed as reduction in immobility time at 0.01 mg/kg, ip by forced swimming test in presence of D2 receptor antagonist haloperidol; assay type: functional, organism-based; set-up: dose 0.01 mg/kg
Procedure, shortened: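 Male NMRI mice, 10/group. Haloperidol 0.03 mg/kg sc was injected just before ip test compound, 30 min before a 6-min forced swim (water 23–24 °C, depth 13 cm). Immobility was measured during the final 4 min. Analysis by ANOVA with Fisher PLSD.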

[6] = system: Mus musculus; test: Antidepressant-like activity in NMRI mouse assessed as increase in locomotor activity at 0.01 mg/kg, ip after 18 mins by photoelectronic actimeter method; assay type: functional; details: route intraperitoneal
Procedure, shortened: (§1)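 Naive male NMRI mice (25–30 g), n = 10/group; single ip injection (10 mL/kg, saline vehicle) 30 min before test, during the dark phase. Photoelectronic actimeter with two perpendicular infrared beams; beam crossings counted cumulatively at 6-min intervals over a 30-min session. Vs vehicle by ANOVA and Fisher PLSD; mean SD.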

[7] = system: Mus musculus; test: Antidepressant-like activity in NMRI mouse assessed as increase in locomotor activity at 0.01 mg/kg, ip after 24 mins by photoelectronic actimeter method; assay type: functional; details: route intraperitoneal; procedure, shortened: as §1
[8] = system: Mus musculus; test: Antidepressant-like activity in NMRI mouse assessed as increase in locomotor activity at 0.01 mg/kg, ip after 6 mins by photoelectronic actimeter method; assay type: functional; details: route intraperitoneal; procedure, shortened: as §1
[9] = system: Mus musculus; test: Antidepressant-like activity in NMRI mouse assessed as increase in locomotor activity at 25 mg/kg, ip after 18 mins by photoelectronic actimeter method; assay type: functional; details: route intraperitoneal; procedure, shortened: as §1
[10] = system: Mus musculus; test: Antidepressant-like activity in NMRI mouse assessed as increase in locomotor activity at 0.04 mg/kg, ip after 6 mins by photoelectronic actimeter method; assay type: functional; details: route intraperitoneal; procedure, shortened: as §1
[11] = system: Mus musculus; test: Antidepressant-like activity in NMRI mouse assessed as increase in locomotor activity at 0.2 mg/kg, ip by photoelectronic actimeter method in presence of D2 receptor antagonist haloperidol; assay type: functional, organism-based; set-up: dose 0.2 mg/kg
Procedure, shortened: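 Male NMRI mice, n = 10/group. Haloperidol 0.03 mg/kg sc given just before ip test compound (0.2 mg/kg) or saline, 30 min before testing. Spontaneous locomotion was counted as infrared beam crossings in a photoelectric actimeter over 30 min. Groups were compared by Fisher PLSD; mean SD.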

[12] = system: Mus musculus; test: Antidepressant-like activity in NMRI mouse assessed as increase in locomotor activity at 1 mg/kg, ip after 30 mins by photoelectronic actimeter method; assay type: functional; details: route intraperitoneal; procedure, shortened: as §1
[13] = system: Mus musculus; test: Antidepressant-like activity in NMRI mouse assessed as increase in locomotor activity at 5 mg/kg, ip after 6 mins by photoelectronic actimeter method; assay type: functional; details: route intraperitoneal; procedure, shortened: as §1
[14] = system: Mus musculus; test: Antidepressant-like activity in NMRI mouse assessed as increase in locomotor activity at 5 mg/kg, ip after 12 mins by photoelectronic actimeter method; assay type: functional; details: route intraperitoneal; procedure, shortened: as §1
[15] = system: Mus musculus; test: Antidepressant-like activity in NMRI mouse assessed as increase in locomotor activity at 0.04 mg/kg, ip after 12 mins by photoelectronic actimeter method; assay type: functional; details: route intraperitoneal; procedure, shortened: as §1
[16] = system: Mus musculus; test: Antidepressant-like activity in NMRI mouse assessed as increase in locomotor activity at 0.2 mg/kg, ip after 24 mins by photoelectronic actimeter method; assay type: functional; details: route intraperitoneal; procedure, shortened: as §1
[17] = system: Mus musculus; test: Antidepressant-like activity in NMRI mouse assessed as increase in locomotor activity at 25 mg/kg, ip after 30 mins by photoelectronic actimeter method; assay type: functional; details: route intraperitoneal; procedure, shortened: as §1
[18] = system: Mus musculus; test: Antidepressant-like activity in NMRI mouse assessed as increase in locomotor activity at 0.01 mg/kg, ip after 12 mins by photoelectronic actimeter method; assay type: functional; details: route intraperitoneal; procedure, shortened: as §1
[19] = system: Mus musculus; test: Antidepressant-like activity in NMRI mouse assessed as increase in locomotor activity at 25 mg/kg, ip after 6 mins by photoelectronic actimeter method; assay type: functional; details: route intraperitoneal; procedure, shortened: as §1
[20] = system: Mus musculus; test: Antidepressant-like activity in NMRI mouse assessed as reduction in immobility time at 0.01 mg/kg, ip by forced swimming test; assay type: functional, organism-based; set-up: dose 0.01 mg/kg
Procedure, shortened: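 Male NMRI mice, 10/group, not pre-tested; ip dosing in saline 30 min before test. Each mouse swam 6 min in a cylinder (12 cm diameter, 13 cm water, 23–24 °C). Immobility was scored over the last 4 min after a 2-min delay. Imipramine 16 mg/kg was the reference. Analysis by ANOVA with Fisher PLSD.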

[21] = system: Mus musculus; test: Antidepressant-like activity in NMRI mouse assessed as increase in locomotor activity at 0.2 mg/kg, ip after 30 mins by photoelectronic actimeter method; assay type: functional; details: route intraperitoneal; procedure, shortened: as §1
[22] = system: Mus musculus; test: Antidepressant-like activity in NMRI mouse assessed as increase in locomotor activity at 1 mg/kg, ip after 18 mins by photoelectronic actimeter method; assay type: functional; details: route intraperitoneal; procedure, shortened: as §1
[23] = system: Mus musculus; test: Antidepressant-like activity in NMRI mouse assessed as increase in locomotor activity at 1 mg/kg, ip after 24 mins by photoelectronic actimeter method; assay type: functional; details: route intraperitoneal; procedure, shortened: as §1
[24] = system: Mus musculus; test: Antidepressant-like activity in NMRI mouse assessed as increase in locomotor activity at 5 mg/kg, ip after 18 mins by photoelectronic actimeter method; assay type: functional; details: route intraperitoneal; procedure, shortened: as §1
[25] = system: Mus musculus; test: Antidepressant-like activity in NMRI mouse assessed as increase in locomotor activity at 25 mg/kg, ip after 24 mins by photoelectronic actimeter method; assay type: functional; details: route intraperitoneal; procedure, shortened: as §1
[26] = system: Mus musculus; test: Antidepressant-like activity in NMRI mouse assessed as increase in locomotor activity at 0.2 mg/kg, ip after 6 mins by photoelectronic actimeter method; assay type: functional; details: route intraperitoneal; procedure, shortened: as §1
[27] = system: Mus musculus; test: Antidepressant-like activity in NMRI mouse assessed as increase in locomotor activity at 0.01 mg/kg, ip after 30 mins by photoelectronic actimeter method; assay type: functional; details: route intraperitoneal; procedure, shortened: as §1
[28] = system: Mus musculus; test: Antidepressant-like activity in NMRI mouse assessed as increase in locomotor activity at 0.04 mg/kg, ip after 30 mins by photoelectronic actimeter method; assay type: functional; details: route intraperitoneal; procedure, shortened: as §1
[29] = system: Mus musculus; test: Antidepressant-like activity in NMRI mouse assessed as increase in locomotor activity at 5 mg/kg, ip after 24 mins by photoelectronic actimeter method; assay type: functional; details: route intraperitoneal; procedure, shortened: as §1
[30] = system: Mus musculus; test: Antidepressant-like activity in NMRI mouse assessed as increase in locomotor activity at 0.04 mg/kg, ip after 24 mins by photoelectronic actimeter method; assay type: functional; details: route intraperitoneal; procedure, shortened: as §1
[31] = system: Mus musculus; test: Antidepressant-like activity in NMRI mouse assessed as increase in locomotor activity at 1 mg/kg, ip after 6 mins by photoelectronic actimeter method; assay type: functional; details: route intraperitoneal; procedure, shortened: as §1
[32] = system: Mus musculus; test: Antidepressant-like activity in NMRI mouse assessed as increase in locomotor activity at 5 mg/kg, ip after 30 mins by photoelectronic actimeter method; assay type: functional; details: route intraperitoneal; procedure, shortened: as §1
[33] = system: Mus musculus; test: Antidepressant-like activity in NMRI mouse assessed as increase in locomotor activity at 0.2 mg/kg, ip after 12 mins by photoelectronic actimeter method; assay type: functional; details: route intraperitoneal; procedure, shortened: as §1
[34] = system: Mus musculus; test: Antidepressant-like activity in NMRI mouse assessed as increase in locomotor activity at 0.2 mg/kg, ip after 18 mins by photoelectronic actimeter method; assay type: functional; details: route intraperitoneal; procedure, shortened: as §1
[35] = system: Mus musculus; test: Antidepressant-like activity in NMRI mouse assessed as increase in locomotor activity at 0.04 mg/kg, ip after 18 mins by photoelectronic actimeter method; assay type: functional; details: route intraperitoneal; procedure, shortened: as §1
[36] = system: Mus musculus; test: Antidepressant-like activity in NMRI mouse assessed as increase in locomotor activity at 25 mg/kg, ip after 12 mins by photoelectronic actimeter method; assay type: functional; details: route intraperitoneal; procedure, shortened: as §1
[37] = system: Mus musculus; test: Antidepressant-like activity in NMRI mouse assessed as increase in locomotor activity at 1 mg/kg, ip after 12 mins by photoelectronic actimeter method; assay type: functional; details: route intraperitoneal; procedure, shortened: as §1

Chain of Sodium-dependent dopamine transporter (Rattus norvegicus) (P23977 whole entry): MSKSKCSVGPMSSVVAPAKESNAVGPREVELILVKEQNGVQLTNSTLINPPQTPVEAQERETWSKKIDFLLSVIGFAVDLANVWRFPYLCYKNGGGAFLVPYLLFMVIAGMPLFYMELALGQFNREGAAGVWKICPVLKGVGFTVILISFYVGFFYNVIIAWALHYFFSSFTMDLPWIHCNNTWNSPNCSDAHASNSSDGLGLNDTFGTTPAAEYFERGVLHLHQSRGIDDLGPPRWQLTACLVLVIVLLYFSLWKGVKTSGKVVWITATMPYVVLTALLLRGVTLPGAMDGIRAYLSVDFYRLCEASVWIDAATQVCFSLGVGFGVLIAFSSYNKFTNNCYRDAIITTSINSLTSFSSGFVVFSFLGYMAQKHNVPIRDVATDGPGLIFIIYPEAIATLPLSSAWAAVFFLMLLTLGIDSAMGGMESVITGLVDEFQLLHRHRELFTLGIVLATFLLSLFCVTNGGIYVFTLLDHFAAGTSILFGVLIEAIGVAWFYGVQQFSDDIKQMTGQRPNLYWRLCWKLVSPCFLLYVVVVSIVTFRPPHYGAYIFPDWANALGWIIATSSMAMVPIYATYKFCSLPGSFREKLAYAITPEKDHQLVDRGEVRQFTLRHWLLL
Chain of D(2) dopamine receptor (P61169 whole entry): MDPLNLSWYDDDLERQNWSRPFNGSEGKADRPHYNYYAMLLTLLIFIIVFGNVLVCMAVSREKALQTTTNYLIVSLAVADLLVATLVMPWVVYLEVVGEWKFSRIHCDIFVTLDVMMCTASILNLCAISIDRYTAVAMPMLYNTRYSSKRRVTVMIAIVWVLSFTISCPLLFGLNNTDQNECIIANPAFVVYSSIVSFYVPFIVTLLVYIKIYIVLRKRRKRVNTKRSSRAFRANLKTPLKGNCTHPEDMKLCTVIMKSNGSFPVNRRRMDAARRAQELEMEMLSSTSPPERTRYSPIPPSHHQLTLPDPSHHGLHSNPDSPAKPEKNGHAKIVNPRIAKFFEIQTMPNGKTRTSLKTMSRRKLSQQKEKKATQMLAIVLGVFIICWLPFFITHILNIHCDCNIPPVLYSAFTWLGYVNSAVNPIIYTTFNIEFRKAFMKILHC
Chain of D(1A) dopamine receptor (P18901 whole entry): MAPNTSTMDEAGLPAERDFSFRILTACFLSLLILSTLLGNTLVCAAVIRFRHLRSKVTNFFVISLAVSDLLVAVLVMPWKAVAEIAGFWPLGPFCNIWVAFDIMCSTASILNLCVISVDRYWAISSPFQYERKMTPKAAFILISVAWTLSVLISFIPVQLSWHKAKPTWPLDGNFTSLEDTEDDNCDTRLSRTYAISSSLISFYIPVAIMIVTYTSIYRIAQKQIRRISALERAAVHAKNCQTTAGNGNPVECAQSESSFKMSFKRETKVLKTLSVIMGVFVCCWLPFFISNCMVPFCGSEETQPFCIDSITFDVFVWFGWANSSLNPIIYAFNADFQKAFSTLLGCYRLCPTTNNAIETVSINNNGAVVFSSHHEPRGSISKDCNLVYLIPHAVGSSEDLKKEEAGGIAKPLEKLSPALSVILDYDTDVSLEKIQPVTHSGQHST

SMILES: CCCCC1NCCc2cc(Cl)c(OC)cc21 (stereo not drawn)
- fold change (FC) [1]: 20
- Activity [2]: inactive
- Ki [3]: 17300 nM
- Ki ([4]; read-out: pKi (converted)): 780 nM

SMILES: CCCCC1c2cc(O)c(Cl)cc2CCN1C (stereo not drawn)
- fold change (FC) [1]: 2.3
- Activity [2]: inactive
- Ki [3]: 1140 nM
- Ki ([4]; read-out: pKi (converted)): 395 nM

SMILES: CCCCC1NCCc2cc(O)c(Cl)cc21 (stereo not drawn)
- Activity [5]: inactive
- Activity [6]: 133
- Activity [7]: 147
- Activity [8]: 72
- fold change (FC) [1]: 49
- Activity [9]: 319
- Activity [10]: 102
- Activity [11]: inactive
- Activity [12]: 340
- Activity [13]: 153
- Activity [14]: 276
- Activity [15]: 142
- Activity [16]: 255
- Activity [17]: 426
- Activity [2]: inactive
- Activity [18]: 105
- Activity [19]: 170
- Activity [20]: Active
- Activity [21]: 277
- Activity [22]: 257
- Activity [23]: 307
- Activity [24]: 345
- Activity [25]: 367
- Activity [26]: 115
- Activity [27]: 153
- Ki [3]: 3230 nM
- Activity [28]: 200
- Ki ([4]; read-out: pKi (converted)): 60.3 nM
- Activity [29]: 411
- Activity [30]: 185
- Activity [31]: 122
- Activity [32]: 464
- Activity [33]: 186
- Activity [34]: 219
- Activity [35]: 170
- Activity [36]: 260
- Activity [37]: 200

SMILES: CCCCC1NCCc2cc(Cl)c(O)cc21 (stereo not drawn)
- fold change (FC) [1]: 17
- Activity [2]: inactive
- Ki [3]: 1210 nM
- Ki ([4]; read-out: Ki): 91 nM

Results, then the molecule that gave them:

- fold change (FC) [1]: 0.6
- Activity [2]: inactive
- Ki [3]: 111 nM
- Ki ([4]; read-out: pKi (converted)): 207 nM
SMILES: CN1CCc2cc(Cl)c(O)cc2C1Cc1ccccc1 (stereo not drawn)

- fold change (FC) [1]: 20
SMILES: O=C(CCCN1CCC(O)(c2ccc(Cl)cc2)CC1)c1ccc(F)cc1

- fold change (FC) [1]: 4.8
- Activity [2]: inactive
- Ki [3]: 326 nM
- Ki ([4]; read-out: Ki): 71 nM
- Ki ([4]; read-out: pKi (converted)): 66.4 nM
SMILES: Oc1cc2c(cc1Cl)CCNC2Cc1ccccc1 (stereo not drawn)

- fold change (FC) [1]: 5
- Activity [2]: inactive
- Ki [3]: 2360 nM
- Ki ([4]; read-out: pKi (converted)): 968 nM
SMILES: COc1cc2c(cc1Cl)CCNC2Cc1ccccc1 (stereo not drawn)
